Measured values published in ChEMBL document CHEMBL1125241, “Structure-activity relationship of quinazolinedione inhibitors of calcium-independent phosphodiesterase” (J Med Chem, 1991).

Experiments:
[1] = Inhibition of phosphodiesterase 4 from guinea pig lung; parameters: species or system Cavia porcellus
Method in brief: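 Guinea pig lung was homogenized in Bistris buffer (pH 6.5) with 50 μM final PMSF and centrifuged at 12000g at 4 °C. The supernatant went onto DEAE-Sepharose and was eluted with a 0.05–1.0 M sodium acetate gradient, pooling rolipram-sensitive fractions. The assay used 50 mM Tris/10 mM MgCl₂ (pH 7.5) and 1 μM final [³H]cAMP, with compound added in 4% DMSO, for 10 min at 37 °C. Reaction was stopped by boiling; [³H]5'-AMP was separated on boronate gel and counted. IC₅₀ came from 4 log concentrations, each in triplicate.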

[2] = system: Rattus norvegicus; experiment: Percentage inhibition of carrageenan-induced rat foot edema at a dose of […] when administered perorally (po).; assay type: functional; settings: dose 3.2 mg/kg
[3] = species: Mus musculus; experiment: Inhibition of immobility in mouse forced swim test by peroral dose; assay type: functional; settings: po, read-out: MED
Method in brief: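 Compounds were dissolved in saline and given po to mice at 1 mL/100 g. One hour later, mice were put in 1-L beakers of water at 22–24 °C, deep enough that tails could not touch the bottom. Observation followed a 2-min habituation.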

[4] = species: Mus musculus; experiment: Inhibition of reserpine-induced hypothermia in mice by peroral dose; assay type: functional; settings: po, read-out: MED
Method in brief: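 Mice were housed at 18–20 °C, given reserpine 2 mg/kg sc, and kept there 18 h. Rectal temperature was then taken, followed by saline or drug po. Temperatures were re-measured, typically at 0.5, 1.0, 2.0 and 14 h. The value is the minimal effective dose (mg/kg po) that inhibits hypothermia.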

[5] = system: Rattus norvegicus; experiment: Percentage inhibition of carrageenan-induced rat foot edema at a dose of 32 mg/kg when administered perorally (po).; assay type: functional
Method in brief: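 Rats were dosed po, and 1 h later 0.05 mL of 2-week-old 1% carrageenan in distilled water was injected into the plantar tissue. Paw volume was measured immediately and 3 h after injection. The increase in foot volume was the individual response.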

Compound | IC50 [1] | inhibition in vivo at […] [2] | minimal effective dose [3] | minimal effective dose [4] | inhibition in vivo at 32 mg/kg [5]
CNC(=O)c1cccc(-n2c(=O)n(Cc3ccccc3)c(=O)c3ccccc32)c1 | 21.4 µM | – | – | – | –
CCn1c(=O)c2cccnc2n(-c2cccc(C(=O)OC)c2)c1=O | 25.9 µM | – | – | – | –
COC(=O)c1cccc(-n2c(=O)n(Cc3ccccc3)c(=O)c3cccnc32)c1 | – | 50% | 10 µg/kg | 10 µg/kg | –
COC(=O)c1cccc(-n2c(=O)[nH]c(=O)c3ccccc32)c1 | > 100 µM | – | – | < 320 µg/kg | 5%
COC(=O)c1cccc(-n2c(=O)n(CC3CC4CCC3C4)c(=O)c3cccnc32)c1 (stereo not drawn) | 0.89 µM | – | 1000 µg/kg | 1 µg/kg | –
COC(=O)c1cccc(-n2c(=O)n(CC3CCCC3)c(=O)c3cccnc32)c1 | 1.52 µM | – | 1000 µg/kg | 3 µg/kg | –
COC(=O)c1cccc(-n2c(=O)n(Cc3ccccc3)c(=O)c3ccccc32)c1 | 0.23 µM | – | > 32000 µg/kg | 100 µg/kg | 25%
CCn1c(=O)c2ccccc2n(-c2cccc(C(=O)OC)c2)c1=O | 3.8 µM | – | – | – | 19%
CCn1c(=O)c2ccccc2n(-c2cccc([N+](=O)[O-])c2)c1=O [NITRAQUAZONE] | 11.4 µM | 43% | 3200 µg/kg | 1 µg/kg | –
COc1ccc(C2CNC(=O)C2)cc1OC1CCCC1 (stereo not drawn) [ROLIPRAM] | 0.59 µM | – | 1780 µg/kg | 0.03 µg/kg | 41%
